Results filed as inconclusive are left out.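 Rule for the calls, unless noted: active = RAM network inhibition above 8.4% in each of two replicates, 3 SD over the compound average; inconclusive = above 8.4% inhibition in only one replicate; inactive = 8.4% inhibition or less in each replicate.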
Assays:
[1] = S. cerevisiae growth inhibition in permissive medium (OD615), pilot counter-assay for S. cerevisiae lifespan shortening project, permissive growth control (AID 705;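 active = growth inhibition above 25% in both replicates, a cutoff set 3 SD above the mean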); conditions: OD615, 24 h, at 10 µM, hits give high values
Procedure, shortened: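 assay system = Saccharomyces cerevisiae strain carrying genetically modified DeaD replicative-lifespan system | medium = SC raffinose/galactose permissive medium | dosing = 10 µM single dose, 0.25% DMSO | schedule = 24 h compound exposure at 30 °C after 4 h pre-growth | measured by = OD at 615 nm | read-out basis = growth inhibition from lowered OD615 after 24 h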

[2] = S. cerevisiae growth inhibition in restrictive medium, OD615, pilot screen, restrictive growth control, yeast lifespan reduction project (AID 706;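 active = growth inhibition above a set limit, 3 SD over mean compound inhibition, in both replicates, cut at about 43% in these data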;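 note: modified DeaD lifespan yeast strain shifted to restrictive glucose medium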); conditions: OD615, 48 h, at 10 µM, hits give high values
Procedure, shortened: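 Buffer or medium: CSMM-D glucose medium. Material: genetically modified Saccharomyces cerevisiae, DeaD replicative lifespan assay strain. Times: 48 h compound exposure at 30 °C. Measured by: optical density at 615 nm.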

[3] = doxorubicin toxicity protection in MRP-1 cells – H69AR cells, CellTiter-Glo, duplicate, MRP-1 activator project, pilot screen (AID 807;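 active = viability increase at or above a cutoff of the median across tested compounds plus 3 SD, cut at about 8.5% in these data, passing the limit was not always enough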;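 note: compound pretreatment 18-22 h then 72 h combined with doxorubicin; 0% = doxorubicin alone and 100% = vehicle without doxorubicin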); conditions: H69AR viability with doxorubicin, CellTiter-Glo luminescence; at 10 µM; hits give high values
[4] = viability of HCT116 without oncogenic beta-catenin – human colon tumor cells, pilot screen (AID 823;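 active = cell viability at or below a set limit in both duplicate runs, the limit being the all-compound median minus 4 SD, cut at about 23% in these data, passing the limit was not always enough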;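 note: 0% = wells killed by 20 µM Hyamine and 100% = untreated DMSO cell wells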); conditions: HCT116 beta-catenin knockout viability, CellTiter-Glo, 60 h; at 10 µM; hits give low values
[5] = viability of PTEN-null HCT116 cells – cell-based, HCT116 clonal line, CellTiter-Glo, pilot screen (AID 824;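 active = viability at or below 27.92% in each of two runs, the all-compound median minus 4 SD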;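 note: 0% = 20 µM Hyamine control and 100% = vehicle cell control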); conditions: HCT116 PTEN-deleted viability, 60 h, at 10 µM, hits give low values
[6] = RAM pathway blockade in budding yeast – dse1pr::URA3 reporter, 5-FOA selection, pilot screen (AID 869;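 active = inhibition over a set limit, the all-compound mean plus 3 SD, in both replicate runs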;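 note: 0% = DMSO wells with no growth and 100% = 10 µM 1-NA-PP1 with full growth; RAM network block rescues cells from 5-FOA so hits raise OD615 growth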); conditions: S. cerevisiae dse1pr::URA3 5-FOA growth, OD615, 2 d; at 10 µM; hits give high values; strain carries analog-sensitive mutant Cbk1 kinase
[7] = RAM signaling pathway blockade in yeast – S. cerevisiae, Pdr1DBD-CYC8 efflux-inhibited sensitized strain, primary screen (AID 1298);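 note: 0% = DMSO untreated cells without growth and 100% = 10 µM 1-NA-PP1 full growth; higher means more yeast growth rescued from 5-FOA killing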; conditions: S. cerevisiae cbk1-as DSE1-URA3 strain, 5-FOA growth OD615, 2 d; at 50 µM; hits give high values

CC(C)(C)c1ccc(NC(=O)NCc2ccco2)cc1
inactive: growth inhibition [1] -8.65% | growth inhibition [2] 2.62% | viability increase [3] -5% | viability [4] 63.8% | viability [5] 64.5% | inhibition [6] 1.23% | RAM network inhibition [7] -0.31%

Cc1cc(C(=O)Nc2nnc(C3CCCCC3)s2)cs1
inactive: growth inhibition [1] -9.12% | growth inhibition [2] 1.04% | viability increase [3] 1.38% | viability [4] 94.7% | viability [5] 101% | inhibition [6] 4.87% | RAM network inhibition [7] 9.03%

CCn1c(-c2cc(OC)ccc2OC)csc1=Nc1c(C)n(C)n(-c2ccccc2)c1=O
inactive: growth inhibition [1] -11.1% | growth inhibition [2] -22.9% | viability increase [3] 0.28% | viability [4] 93.8% | viability [5] 92.5% | inhibition [6] 1.58% | RAM network inhibition [7] 4.62%

COCCNC(=O)CS(=O)Cc1nc(-c2ccccc2C)oc1C (stereo unspecified)
inactive: growth inhibition [1] -8.16% | growth inhibition [2] 5.6% | viability increase [3] -0.56% | viability [4] 100% | viability [5] 98% | inhibition [6] 0.23% | RAM network inhibition [7] 2.05%

N#Cc1c2n(c3c(=O)n(CC(=O)c4ccc(Br)cc4)cnc13)CCCC2
inactive: growth inhibition [1] -18.3% | growth inhibition [2] -5.47% | viability increase [3] -0.17% | viability [4] 86.1% | viability [5] 86% | inhibition [6] 0.885% | RAM network inhibition [7] 2.03%

Cc1ccc(C2/C(=C(/O)c3ccc(Br)cc3)C(=O)C(=O)N2Cc2ccco2)o1 (stereo unspecified)
inactive: growth inhibition [1] -16.2% | growth inhibition [2] 7.88% | viability increase [3] -6.07% | viability [4] 55% | viability [5] 65% | inhibition [6] 0.82% | RAM network inhibition [7] -1.74%

COC(=O)CCC(=O)Nc1ccc(NC(=O)CCC(=O)OC)cc1
inactive: growth inhibition [1] -0.195% | growth inhibition [2] 0.195% | viability increase [3] -1.73% | viability [4] 103% | viability [5] 96.9% | inhibition [6] 1.73% | RAM network inhibition [7] 0.97%

Cc1cc(NC(=O)c2cc3n(n2)C(C(F)(F)F)CC(c2ccco2)N3)no1 (stereo unspecified)
inactive: growth inhibition [1] 5.72% | growth inhibition [2] 5.53% | viability increase [3] -0.69% | viability [4] 98.8% | viability [5] 94.6% | inhibition [6] 0.475% | RAM network inhibition [7] 1.13%

CCc1ccccc1NC(=O)c1cc(C2CC2)on1
inactive: growth inhibition [1] -12.1% | growth inhibition [2] 6.47% | viability increase [3] -0.65% | viability [4] 93.2% | viability [5] 91.8% | inhibition [6] 0.045% | RAM network inhibition [7] 3.34%

O=C(NCCO)c1ccc(-c2nnc(N3CCOCC3)c3ccccc23)cc1
inactive: growth inhibition [1] -8.54% | growth inhibition [2] -14.4% | viability increase [3] 0.15% | viability [4] 89.1% | viability [5] 89.6% | inhibition [6] 0.425% | RAM network inhibition [7] 3.24%

O=C(CC1CCCCC1)NCCCN1CCOCC1
inactive: growth inhibition [1] 1.88% | growth inhibition [2] -3.55% | viability increase [3] 1.14% | viability [4] 92% | viability [5] 102% | inhibition [6] 1.58% | RAM network inhibition [7] 1.38%

Cc1cc2oc3c(c(=O)c2cc1C)C(c1ccc(C(C)C)cc1)N(CCCN1CCOCC1)C3=O (stereo unspecified)
inactive: growth inhibition [1] -7.04% | growth inhibition [2] -2.79% | viability increase [3] -3.45% | viability [4] 95.8% | viability [5] 86.5% | inhibition [6] 1.31% | RAM network inhibition [7] 4.42%

CCC1Oc2nc(SC)nnc2-c2ccccc2N1C(=O)c1ccccc1 (stereo unspecified)
inactive: growth inhibition [1] -2.41% | growth inhibition [2] -2.26% | viability increase [3] -5.16% | viability [4] 70.6% | viability [5] 58.1% | inhibition [6] 1.03% | RAM network inhibition [7] 3.93%

COc1ccc(Cl)cc1N(CC(=O)N1CCN(Cc2ccccc2)CC1)S(C)(=O)=O
inactive: growth inhibition [1] -5.27% | growth inhibition [2] -11.1% | viability increase [3] -0.51% | viability [4] 95.9% | viability [5] 92.8% | inhibition [6] 1.38% | RAM network inhibition [7] 0.41%

O=C(CCC1CCCC1)N1CCN(C(=O)c2ccco2)CC1
inactive: growth inhibition [1] -5.94% | growth inhibition [2] -2.57% | viability increase [3] -3.59% | viability [4] 86.3% | viability [5] 83.2% | inhibition [6] 1.39% | RAM network inhibition [7] 0.98%

O=C1c2ccccc2C(Nc2cccnc2)N1Cc1ccc2c(c1)OCO2 (stereo unspecified)
inactive: growth inhibition [1] 7.46% | growth inhibition [2] 3.33% | viability increase [3] -2.21% | viability [4] 94.1% | viability [5] 104% | inhibition [6] 0.205% | RAM network inhibition [7] 1.74%

Cn1nc(-c2ccc(Cl)cc2)c2cc(C(=O)NCC3CCCO3)sc21 (stereo unspecified)
inactive: growth inhibition [1] 1.54% | growth inhibition [2] 17.7% | viability increase [3] -5.84% | viability [4] 65.9% | viability [5] 60.2% | inhibition [6] -0.13% | RAM network inhibition [7] -2.54%

Cc1ccc(-n2c3c(cc(C(=O)N4CCN(C)CC4)c2=O)C(=O)CC(C)(C)C3)cc1
inactive: growth inhibition [1] -21.9% | growth inhibition [2] -9.49% | viability increase [3] 0.41% | viability [4] 101% | viability [5] 96.6% | inhibition [6] 1.48% | RAM network inhibition [7] 2.1%

O=C(NCC1CCCO1)c1ccc2c(=O)n(CCc3ccccc3)c(=O)[nH]c2c1 (stereo unspecified)
inactive: growth inhibition [1] -3.02% | growth inhibition [2] -27% | viability increase [3] -1.15% | viability [4] 104% | viability [5] 102% | inhibition [6] 4.28% | RAM network inhibition [7] 3.8%

O=C(Nc1nccs1)c1ccc(Cl)s1
inactive: growth inhibition [1] -0.705% | growth inhibition [2] 4.79% | viability increase [3] 1.01% | viability [4] 96.3% | viability [5] 94.9% | inhibition [6] -0.025% | RAM network inhibition [7] -1.54%

COc1ccccc1NC(=O)c1ccc(N)cc1
inactive: growth inhibition [1] -2% | growth inhibition [2] -2.66% | viability increase [3] 0.45% | viability [4] 105% | viability [5] 103% | inhibition [6] 2.87% | RAM network inhibition [7] 2.74%

O=C1CC(c2ccccc2)CN1S(=O)(=O)c1ccccc1 (stereo unspecified)
inactive: growth inhibition [1] -1.7% | growth inhibition [2] 3.08% | viability increase [3] 0% | viability [4] 108% | viability [5] 97.8% | inhibition [6] 0.085% | RAM network inhibition [7] 1.71%

CCCc1c(C(=O)OCC)[nH]c2c1C(=O)CCC2
inactive: growth inhibition [1] 1.82% | growth inhibition [2] 2.14% | viability increase [3] -2.07% | viability [4] 107% | viability [5] 95.3% | inhibition [6] 1.46% | RAM network inhibition [7] 2.61%

Cc1ccc(S(=O)(=O)N2C3C=CC(C3)C2C(=O)O)cc1 (stereo unspecified)
inactive: growth inhibition [1] 3.23% | growth inhibition [2] -3.31% | viability increase [3] -0.3% | viability [4] 94.3% | viability [5] 99.9% | inhibition [6] 0.08% | RAM network inhibition [7] 1.2%

CC(C)C(=O)N=c1sc2cc(F)cc(F)c2n1C
inactive: growth inhibition [1] -9.84% | growth inhibition [2] -0.65% | viability increase [3] -1.28% | viability [4] 94.1% | viability [5] 99% | inhibition [6] 0.01% | RAM network inhibition [7] 0.96%

COc1ccc(N2C(=O)CC(NCc3cccc(F)c3)C2=O)cc1 (stereo unspecified)
inactive: growth inhibition [1] -6.89% | growth inhibition [2] -3.85% | viability increase [3] -0.75% | viability [4] 99.3% | viability [5] 98% | inhibition [6] 0.82% | RAM network inhibition [7] 5.38%

O=C(c1ccccc1F)N1CCN=C1SCc1cccnc1
inactive: growth inhibition [1] -22.1% | growth inhibition [2] 1.65% | viability increase [3] -1.2% | viability [4] 96.8% | viability [5] 99.8% | inhibition [6] 0.695% | RAM network inhibition [7] 4.47%

O=C(O)CCC(=O)N1CCc2cc(S(=O)(=O)Nc3ccc4c(c3)OCCO4)ccc21
inactive: growth inhibition [1] -4.35% | growth inhibition [2] -7.19% | viability increase [3] -1.45% | viability [4] 94% | viability [5] 96.3% | inhibition [6] 0.535% | RAM network inhibition [7] -1.56%

COc1ccc(CN2CCCC2C(=O)Nc2ccc(OC)c(OC)c2)cc1OC (stereo unspecified)
inactive: growth inhibition [1] -5.96% | growth inhibition [2] -5.92% | viability increase [3] -2.8% | viability [4] 102% | viability [5] 97.3% | inhibition [6] 0.71% | RAM network inhibition [7] 0.26%

CCOC(=O)N1CCN(C(=O)CS(=O)Cc2nc(-c3ccc(C)cc3)oc2C)CC1 (stereo unspecified)
inactive: growth inhibition [1] -5.11% | growth inhibition [2] 7.44% | viability increase [3] -1.59% | viability [4] 89.3% | viability [5] 92.1% | inhibition [6] 1.68% | RAM network inhibition [7] 7.07%

CCN(CC)C(=O)Cn1c(=O)n(-c2ccccc2)c(=O)n1CC(=O)N(CC)CC
inactive: growth inhibition [1] -4.64% | growth inhibition [2] 2.5% | viability increase [3] -1.25% | viability [4] 103% | viability [5] 97.4% | inhibition [6] 1.29% | RAM network inhibition [7] 1.08%

CSC1=NCCN1C(=O)c1ccco1
inactive: growth inhibition [1] 1.44% | growth inhibition [2] -4.79% | viability increase [3] 0.04% | viability [4] 103% | viability [5] 98.3% | inhibition [6] 0.865% | RAM network inhibition [7] 3.19%

O=S(=O)(Cc1ccccc1)N1CCn2c(nc3ccccc32)C1
inactive: growth inhibition [1] -14.1% | growth inhibition [2] -0.745% | viability increase [3] -0.75% | viability [4] 103% | viability [5] 97.5% | inhibition [6] 1.5% | RAM network inhibition [7] 4.75%
